Here are results for 1 substance from PMC12594201 (Proteins, 2025).

In experiment [1] the target is T1, β‐clamp (Escherichia coli, UniProt P0A988). The experiment is described as follows: Calculated fraction of β‐clamp bound / saturation level. The following applies: NMR titration, 200 μM β‐clamp with up to 800 μM peptide. The class given is binding, E. coli. The method, boiled down:
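Fraction of β-clamp bound computed from the quadratic single-site equation using total protein concentration, total ligand concentration and K_D. […]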

Experiment [2] has as its target T1, β‐clamp. The following applies: literature values; ref [34], [35]; cited from earlier work.

T1 sequence (P0A988 whole entry): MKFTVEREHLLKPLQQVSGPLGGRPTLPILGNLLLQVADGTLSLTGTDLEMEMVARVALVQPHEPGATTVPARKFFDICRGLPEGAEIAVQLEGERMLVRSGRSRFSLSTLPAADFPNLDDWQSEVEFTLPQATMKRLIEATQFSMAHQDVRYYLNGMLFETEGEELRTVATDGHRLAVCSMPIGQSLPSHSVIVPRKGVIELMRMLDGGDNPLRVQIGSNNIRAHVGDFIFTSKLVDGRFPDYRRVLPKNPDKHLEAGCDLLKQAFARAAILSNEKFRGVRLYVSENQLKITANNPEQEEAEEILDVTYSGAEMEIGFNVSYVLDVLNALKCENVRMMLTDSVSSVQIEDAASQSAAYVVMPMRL

Regarding NH3 ^+‐GWLDPQMERQLVLGL‐COO^— [pol IV*], on β‐clamp [1], the “saturation level of β‐clamp” value is on record as greater than 98%. The Kd on β‐clamp [2] is 2 to 8 µM.

As a reminder, the Kd is the equilibrium constant for the complex coming apart.
